Assay results gathered from unrelated publications.
Protocols differ between the studies behind these lines.
Target: Protein kinase C alpha type (PRKCA, Homo sapiens, UniProt P17252)

| SMILES | read-out | mode | technique | concentration | endpoint | result |
| --- | --- | --- | --- | --- | --- | --- |
| COc1cc(Nc2cnc(C#N)c(O[C@H](C)CN(C)C)n2)ncc1-c1cnn(C)c1 | enzyme activity | inhibitor | radiometric | 10 µM | remaining activity | 102% |
| O=C(CSc1nc2nccnc2c(=O)n1CCc1ccccc1)Nc1nccs1 | enzyme activity | inhibitor | – | 10 µM | inhibition | 15% |
| O=C1NC(=O)c2cc(Nc3ccc(F)cc3)c(Nc3ccc(F)cc3)cc21 | cell-free assay | – | – | 0.5 µM | remaining signal | 99.3% |
| Cc1cc(NC(=O)c2cccc3cc(-c4cccc5[nH]nc(N)c45)ccc23)ccc1F | enzyme activity | inhibitor | – | 0.1 µM | activity vs control | 95% |
| Cc1ccc(C(=O)NCc2ccsc2)cc1C#Cc1cn(C(C)C)c2ncnc(N)c12 | enzyme activity | inhibitor | – | 1 µM | activity vs control | 92% |
| Oc1cccc(-c2nc(N3CCOCC3)c3oc4ncccc4c3n2)c1 | enzyme activity | inhibitor | – | 10 µM | remaining activity | 93% |
| CC(C)(C)c1nc2c(s1)c1nc(N)ncc1c1ccc(NS(=O)(=O)c3c(F)cccc3F)c(F)c12 | enzyme activity | inhibitor | radiometric | 1 µM | remaining activity | 107% |
| CC(C)c1ccc(NC(=O)c2cccs2)c(-c2nc3ccccc3[nH]c2=O)c1 | enzyme activity | inhibitor | – | 1 µM | activity vs control | 100% |
| Cn1c(=O)n(-c2ccc(C(C)(C)C#N)cc2)c2c3cc(-c4cnc5ccccc5c4)ccc3ncc21 | enzyme activity | inhibitor | – | 10 µM | remaining activity | 87% |
| CNC(=O)c1cc(Oc2ccc(NC(=O)Nc3ccc(Cl)c(C(F)(F)F)c3)cc2)ccn1 | cell-free assay | – | – | 0.5 µM | remaining signal | 96.8% |
| CCN(CC)CCNC(=O)c1c(C)[nH]c(/C=C2\C(=O)Nc3ccc(F)cc32)c1C | enzyme activity | inhibitor | – | 1 µM | remaining activity | 102% |
| O=C(Nc1cnn(-c2csc(C(=O)NC3COC3)c2)c1)Nc1ccccc1Cl | enzyme activity | inhibitor | – | 5 µM | remaining activity | 101% |
| FC(F)(F)Oc1cccc(-c2cnc3ccc(-c4ccncc4)nn23)c1 | enzyme activity | inhibitor | radiometric | 5 µM | activity vs control | 91% |
| CCN(CC)CCNC(=O)c1c(C)[nH]c(/C=C2\C(=O)Nc3ccc(F)cc32)c1C | enzyme activity | inhibitor | – | 10 µM | inhibition | 11% |
| Cc1cnc(NC2CCOCC2)nc1-n1cnc(C(=O)NC(CN)c2cc(F)cc(Cl)c2)c1 (stereo not shown) | enzyme activity | inhibitor | radiometric | 1 µM | remaining activity | 100% |
| C=CC(=O)Nc1cc(Nc2nccc(Nc3cc(Cl)c(F)cc3C(C)(C)O)n2)c(OC)cc1N1CC[C@@H](N(C)C)C1 | enzyme activity | inhibitor | – | 1 µM | inhibition | 13% |
| COc1cc2ncnc(Nc3ccc(Oc4ccccc4)cc3C)c2cc1OC | enzyme activity | inhibitor | – | 1 µM | inhibition | 6% |
| Cc1[nH]c(/C=C2\C(=O)Nc3ccc(F)cc32)c(C)c1C(=O)N[C@H]1CCN(C(=O)N(C)C)C1 | enzyme activity | inhibitor | – | 0.1 µM | remaining activity | 108% |
| O=C1Nc2ccc(Cl)cc2C1=Cc1cc(Cl)c(O)c(Cl)c1 | cell-free assay | – | – | 0.5 µM | remaining signal | 105% |
| CN(c1ncccc1CNc1nc(Nc2ccc3c(c2)CC(=O)N3)ncc1C(F)(F)F)S(C)(=O)=O | enzyme activity | inhibitor | – | 1 µM | inhibition | 28.4% |
| CCN(CC)c1ccc(C2=NNC(=O)CC2C)cc1[N+](=O)[O-] (stereo not shown) | enzyme activity | inhibitor | – | 10 µM | remaining activity | 21% |
| Cc1ccc(-n2nc(C(C)(C)C)cc2NC(=O)Nc2ccc(OCCN3CCOCC3)c3ccccc23)cc1 | enzyme activity | inhibitor | – | 10 µM | inhibition | 9% |
